Columns and labels:
[1] = test system: IGROV-1; assay: Growth inhibition of human IGROV1 cells after 48 hrs by sulforhodamine B assay; type: functional, cell-based; settings: IGROV-1, 48 h; for CC50: read-out: LC50 (the source's name)
Summary of the method: (§1)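 Cells grown in RPMI 1640 with 5% FBS and 2 mM L-glutamine, seeded at 5,000–40,000 cells/well according to doubling time. After 24 h, time-zero plates are TCA-fixed. Five concentrations (10-fold or ½log dilutions, DMSO stocks) are applied for 48 h at 37 °C, 5% CO₂. Cells are TCA-fixed, SRB-stained and read at 515 nm. IC₅₀ is taken from [(Ti−Tz)/(C−Tz)]×100 = 50.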

[2] = test system: OVCAR-3; assay: Growth inhibition of human OVCAR-3 cells after 48 hrs by sulforhodamine B assay; type: functional, cell-based; settings: OVCAR-3, 48 h; for CC50: read-out: LC50 (the source's name); summary of the method: as §1
[3] = test system: OVCAR-8; assay: Growth inhibition of human OVCAR8 cells after 48 hrs by sulforhodamine B assay; type: functional, cell-based; settings: for CC50: read-out: LC50 (the source's name); summary of the method: as §1
[4] = test system: SK-OV-3; assay: Growth inhibition of human SKOV3 cells after 48 hrs by sulforhodamine B assay; type: functional, cell-based; settings: SK-OV-3, 48 h; summary of the method: as §1
[5] = test system: TK-10; assay: Growth inhibition of human TK10 cells after 48 hrs by sulforhodamine B assay; type: functional, cell-based; settings: TK-10, 48 h; for CC50: read-out: LC50 (the source's name); summary of the method: as §1
[6] = test system: SF-295; assay: Cytotoxicity against human SF295 cells assessed as cell growth at 0.001 uM after 48 hrs by sulforhodamine B assay; type: functional; settings: SF-295, 48 h, read-out: Activity
[7] = test system: OVCAR-8; assay: Cytotoxicity against human OVCAR8 cells assessed as cell growth at 0.001 uM after 48 hrs by sulforhodamine B assay; type: functional; settings: OVCAR-8, 48 h, read-out: Activity
[8] = test system: NCI/ADR-RES; assay: Cytotoxicity against human NCI/ADR-RES cells assessed as cell growth at 0.001 uM after 48 hrs by sulforhodamine B assay; type: functional; settings: read-out: Activity
[9] = test system: DU-145; assay: Cytotoxicity against human DU145 cells assessed as cell growth at 0.001 uM after 48 hrs by sulforhodamine B assay; type: functional; settings: DU-145, 48 h, read-out: Activity
[10] = Cytotoxicity against human Hs 578T cells assessed as cell growth at 0.001 uM after 48 hrs by sulforhodamine B assay; type: functional; settings: read-out: Activity
[11] = test system: MOLT-4; assay: Cytotoxicity against human MOLT4 cells assessed as cell growth at 100 nM after 48 hrs by sulforhodamine B assay; type: functional; settings: MOLT-4, 48 h, read-out: Activity
[12] = test system: NCI-H322M; assay: Cytotoxicity against human NCI-H322M cells assessed as cell growth at 100 nM after 48 hrs by sulforhodamine B assay; type: functional; settings: read-out: Activity
[13] = test system: UACC-257; assay: Cytotoxicity against human UACC257 cells assessed as cell growth at 100 nM after 48 hrs by sulforhodamine B assay; type: functional; settings: UACC-257, 48 h, read-out: Activity
[14] = test system: A549; assay: Cytotoxicity against human A549 cells assessed as cell growth at 0.01 uM after 48 hrs by sulforhodamine B assay; type: functional; settings: A549, 48 h, read-out: Activity
Summary of the method: (§2)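 Cells grown in RPMI 1640 with 5% FBS and 2 mM L-glutamine, seeded at 5,000–40,000 cells/well by doubling time. Time-zero plates TCA-fixed after 24 h. Five concentrations (10-fold or half-log dilutions from DMSO stock) added; 48 h at 37 °C, 5% CO2. Cold TCA fixation (final 10%, 60 min, 4 °C), 0.4% SRB stain, dye solubilized in 10 mM trizma base, A515.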

[15] = test system: IGROV-1; assay: Cytotoxicity against human IGROV1 cells assessed as cell growth at 10 uM after 48 hrs by sulforhodamine B assay; type: functional; settings: IGROV-1, 48 h, read-out: Activity
[16] = test system: UO-31; assay: Cytotoxicity against human UO31 cells assessed as cell growth at 10 uM after 48 hrs by sulforhodamine B assay; type: functional; settings: UO-31, 48 h, read-out: Activity
[17] = test system: SW-620; assay: Cytotoxicity against human SW620 cells assessed as cell growth at 1 uM after 48 hrs by sulforhodamine B assay; type: functional; settings: SW-620, 48 h, read-out: Activity
[18] = test system: UACC-257; assay: Cytotoxicity against human UACC257 cells assessed as cell growth at 0.01 uM after 48 hrs by sulforhodamine B assay; type: functional; settings: UACC-257, 48 h, read-out: Activity
[19] = test system: UACC-62; assay: Cytotoxicity against human UACC62 cells assessed as cell growth at 0.01 uM after 48 hrs by sulforhodamine B assay; type: functional; settings: UACC-62, 48 h, read-out: Activity
[20] = test system: TK-10; assay: Cytotoxicity against human TK10 cells assessed as cell growth at 0.01 uM after 48 hrs by sulforhodamine B assay; type: functional; settings: TK-10, 48 h, read-out: Activity
[21] = test system: UO-31; assay: Cytotoxicity against human UO31 cells assessed as cell growth at 0.01 uM after 48 hrs by sulforhodamine B assay; type: functional; settings: UO-31, 48 h, read-out: Activity
[22] = test system: LOX IMVI; assay: Cytotoxicity against human LOXIMVI cells assessed as cell growth at 1 uM after 48 hrs by sulforhodamine B assay; type: functional; settings: read-out: Activity
[23] = test system: Malme-3M; assay: Cytotoxicity against human MALME-3M cells assessed as cell growth at 1 uM after 48 hrs by sulforhodamine B assay; type: functional; settings: read-out: Activity
[24] = test system: SK-MEL-2; assay: Cytotoxicity against human SK-MEL-2 cells assessed as cell growth at 1 uM after 48 hrs by sulforhodamine B assay; type: functional; settings: SK-MEL-2, 48 h, read-out: Activity
[25] = test system: UACC-62; assay: Cytotoxicity against human UACC62 cells assessed as cell growth at 1 uM after 48 hrs by sulforhodamine B assay; type: functional; settings: UACC-62, 48 h, read-out: Activity
[26] = test system: OVCAR-4; assay: Cytotoxicity against human OVCAR4 cells assessed as cell growth at 1 uM after 48 hrs by sulforhodamine B assay; type: functional; settings: OVCAR-4, 48 h, read-out: Activity
[27] = test system: OVCAR-8; assay: Cytotoxicity against human OVCAR8 cells assessed as cell growth at 1 uM after 48 hrs by sulforhodamine B assay; type: functional; settings: OVCAR-8, 48 h, read-out: Activity
[28] = test system: UO-31; assay: Cytotoxicity against human UO31 cells assessed as cell growth at 1 uM after 48 hrs by sulforhodamine B assay; type: functional; settings: UO-31, 48 h, read-out: Activity
[29] = test system: MDA-MB-231; assay: Cytotoxicity against human MDA-MB-231 cells assessed as cell growth at 1 uM after 48 hrs by sulforhodamine B assay; type: functional; settings: MDA-MB-231, 48 h, read-out: Activity
[30] = test system: A549; assay: Cytotoxicity against human A549 cells assessed as cell growth at 10 uM after 48 hrs by sulforhodamine B assay; type: functional; settings: A549, 48 h, read-out: Activity; summary of the method: as §2
[31] = test system: HCT-116; assay: Growth inhibition of human HCT116 cells after 48 hrs by sulforhodamine B assay; type: functional, cell-based; settings: HCT-116, 48 h; for CC50: read-out: LC50 (the source's name); summary of the method: as §1
[32] = test system: SF-295; assay: Growth inhibition of human SF295 cells after 48 hrs by sulforhodamine B assay; type: functional, cell-based; settings: SF-295, 48 h; for CC50: read-out: LC50 (the source's name); summary of the method: as §1

CC(=O)c1ccccc1-c1ccc(-c2ccnc(NC(=O)Nc3cc(N4CCOCC4)cc(C(F)(F)F)c3)n2)cn1
GI50 [1]: > 100 µM | IC50 [1]: 6.18 µM | TGI [1]: > 100 µM | CC50 [1]: > 100 µM | GI50 [2]: 6.18 µM | IC50 [2]: > 100 µM | TGI [2]: > 100 µM | CC50 [2]: > 100 µM | TGI ([3]; Homo sapiens, OVCAR-8, 48 h): > 100 µM | CC50 ([3]; Homo sapiens, OVCAR-8, 48 h): > 100 µM | IC50 ([3]; ovcar-8): Not Active | GI50 [4]: > 100 µM | IC50 [4]: 9.42 µM | LC50 (concentration giving 50% net cell kill) [4]: > 100 µM | TGI [4]: > 100 µM | GI50 [5]: > 100 µM | IC50 [5]: 5.46 µM | TGI [5]: > 100 µM | CC50 [5]: > 100 µM | growth at 0.001 µM [6]: 93% | growth at 0.001 µM [7]: 92% | growth at 0.001 µM [8]: 100% | growth at 0.001 µM [9]: 100% | growth at 0.001 µM [10]: 107% | growth at 0.1 µM [11]: 75% | growth at 0.1 µM [12]: 99% | growth at 0.1 µM [13]: 83% | growth at 0.01 µM [14]: 102% | growth at 10 µM [15]: 41% | growth at 10 µM [16]: 86% | growth at 1 µM [17]: 84% | growth at 0.01 µM [18]: 79% | growth at 0.01 µM [19]: 94% | growth at 0.01 µM [20]: 117% | growth at 0.01 µM [21]: 91% | growth at 1 µM [22]: 54% | growth at 1 µM [23]: 24% | growth at 1 µM [24]: 65% | growth at 1 µM [25]: 73% | growth at 1 µM [26]: 48% | growth at 1 µM [27]: 41% | growth at 1 µM [28]: 82% | growth at 1 µM [29]: 35% | growth at 10 µM [30]: 74% | GI50 [31]: > 100 µM | IC50 [31]: > 100 µM | TGI [31]: > 100 µM | CC50 [31]: > 100 µM | GI50 [32]: 40.2 µM | IC50 [32]: 9.04 µM | TGI [32]: > 100 µM | CC50 [32]: > 100 µM

CC(=O)Nc1cccc(-c2ccc(-c3ccnc(NC(=O)Nc4cc(C(F)(F)F)cc(C(F)(F)F)c4)n3)cn2)c1.Cl
GI50 [1]: 2.68 µM | IC50 [1]: 2.68 µM | TGI [1]: 9.46 µM | CC50 [1]: > 100 µM | GI50 [2]: 1.85 µM | IC50 [2]: 1.85 µM | TGI [2]: 4.23 µM | CC50 [2]: 9.69 µM | GI50 ([3]; Homo sapiens, OVCAR-8, 48 h): 2.07 µM | TGI ([3]; Homo sapiens, OVCAR-8, 48 h): 5.93 µM | IC50 ([3]; Homo sapiens, OVCAR-8, 48 h, read-out: IC50): 2.07 µM | CC50 ([3]; Homo sapiens, OVCAR-8, 48 h): 26.4 µM | GI50 [4]: 13.1 µM | IC50 [4]: 13.1 µM | LC50 (concentration giving 50% net cell kill) [4]: 78.8 µM | TGI [4]: 32.2 µM | GI50 [5]: 16.8 µM | IC50 [5]: 16.8 µM | TGI [5]: 39.8 µM | CC50 [5]: 94.1 µM | growth at 0.001 µM [6]: 98% | growth at 0.001 µM [7]: 102% | growth at 0.001 µM [8]: 95% | growth at 0.001 µM [9]: 112% | growth at 0.001 µM [10]: 90% | growth at 0.1 µM [11]: 69% | growth at 0.1 µM [12]: 69% | growth at 0.1 µM [13]: 78% | growth at 0.01 µM [14]: 67% | growth at 10 µM [15]: -21% | growth at 10 µM [16]: -75% | growth at 1 µM [17]: -33% | growth at 0.01 µM [18]: 96% | growth at 0.01 µM [19]: 92% | growth at 0.01 µM [20]: 102% | growth at 0.01 µM [21]: 87% | growth at 1 µM [22]: -40% | growth at 1 µM [23]: -50% | growth at 1 µM [24]: 35% | growth at 1 µM [25]: 12% | growth at 1 µM [26]: 4% | growth at 1 µM [27]: -25% | growth at 1 µM [28]: 48% | growth at 1 µM [29]: 30% | growth at 10 µM [30]: -86% | GI50 [31]: 1.6 µM | IC50 [31]: 1.6 µM | TGI [31]: 4.71 µM | CC50 [31]: 17.1 µM | GI50 [32]: 1.27 µM | IC50 [32]: 1.27 µM | TGI [32]: 6.19 µM | CC50 [32]: > 100 µM

Reference: ChEMBL document CHEMBL1165943, “Design and synthesis of new anticancer pyrimidines with multiple-kinase inhibitory effect” (Bioorg Med Chem, 2010)
